These results are taken from ChEMBL document CHEMBL1153632, “HCV NS5B polymerase inhibitors 1: Synthesis and in vitro activity of 2-(1,1-dioxo-2H-[1,2,4]benzothiadiazin-3-yl)-1-hydroxynaphthalene derivatives” (Bioorg Med Chem Lett, 2009).

For data set [1], the system named is Hepatitis C virus. Put plainly: Antiviral activity against HCV 1b infected in human HuH7 cells after 46 to 50 hrs by luc/neo ET replicon assay. The conditions noted are these: genotype 1b, Huh-7. Type of data set: functional, organism-based, Hepacivirus hominis. The gist of the method:
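Huh-7 cells stably carrying luc/neo ET replicon, grown in DMEM with 10% FCS, were seeded at 5 × 10³ cells/well. Serially diluted compounds were added about 24 h after plating, at 1% final DMSO. After 46–50 h exposure, cells were lysed with BrightGLO reagent for 2 min at 20 °C and luminescence was read.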

Data set [2] is described as follows: Inhibition of HCV 1a NS5B polymerase. On the set-up: species or system Hepatitis C virus subtype 1a.
The nature of data set [3]: Inhibition of HCV isolate HC-J4 NS5B deltaC21 polymerase. On the set-up: species or system Hepatitis C virus isolate HC-J4. The gist of the method:
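Genotype 1b J4 ΔC21 enzyme (5 nM) in 20 mM Tris pH 7.5 with 5 mM MgCl₂, 5 mM KCl, 1 mM EDTA, 2 mM DTT and 0.01% BSA, room temperature. Serial DMSO dilutions were preincubated with enzyme for 5 min. Reaction was started with 250 nM 5′-biotin-rU₁₂ primer, poly-rA template, UTP and ³H-UTP, in 5% DMSO, and run 2 h. Stopped with EDTA/streptavidin SPA beads, then CsCl; scintillation counting.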

A short description of data set [4]: Cytotoxicity against human HuH7 cells. Type of data set: cell-based, Huh-7.

The pEC50 is the EC50 on a negative log10 scale, so that one unit is a factor of ten. The low end stands for a large EC50, the high end for a small EC50. A word on the pIC50: it is the IC50 on a negative log10 scale, so that one unit is a factor of ten. Low readings indicate a large IC50, high ones a small IC50. As a reminder, the CC50 is the concentration at which the toxic effect on the cells reaches its halfway point. A low value points to greater toxicity to the cells.

pEC50, pIC50: −log10 of the molar value.

`CC(C)CCn1c(=O)c(C2=NS(=O)(=O)c3ccccc3N2)c(O)c2ccccc21` showed a pEC50 in data set [1] of 6.38.

`CC(C)CC[C@@]1(C)C(=O)C(C2=NS(=O)(=O)c3cc(NS(C)(=O)=O)ccc3N2)=C(O)c2ccccc21`: the pIC50 in data set [2] was 8.90; in data set [3] it was 9.48.

On to `COc1c(C2=NS(=O)(=O)c3ccccc3N2)cc(CCC(C)C)c2ccccc12`, for which the negative-log EC50 (pEC50) in data set [1] is 5.02. Moreover, the CC50 in data set [4] turned out to be 13 µM. The compound also had a pIC50 in data set [3] of 4.57.

Regarding `COc1c(C2=NS(=O)(=O)c3cc(NS(C)(=O)=O)ccc3N2)c(OC)c2ccccc2c1CCC(C)C`, in data set [1], the negative logarithm of the EC50 (pEC50) is under 4.00. The CC50 in data set [4] turned out to be 40 µM. In data set [3], the pIC50 was 6.20.

`COc1c(C2=NS(=O)(=O)c3cc(NS(C)(=O)=O)ccc3N2)cc(CCC(C)C)c2ccccc12` gave a pEC50 in data set [1] of 4.68. In data set [4], the CC50 was determined as 51 µM. The compound also showed a negative-log IC50 (pIC50) in data set [3] of 7.32.

Regarding `CC(C)CCc1c(O)c2c(c3ccccc13)OCN1C2=NS(=O)(=O)c2cc(NS(C)(=O)=O)ccc21`, in data set [1], the negative logarithm of the EC50 (pEC50) is 4.47. In data set [4], this compound returned a half-maximal cytotoxic concentration (CC50) of over 100 µM. In data set [3], this compound gave a pIC50 of 6.28.

In the case of `COc1c(C2=NS(=O)(=O)c3cc(NS(C)(=O)=O)ccc3N2)c(O)c2ccccc2c1CCC(C)C`, the negative logarithm of the EC50 (pEC50) in data set [1] was 5.54. The same compound had a CC50 in data set [4] of 120 µM. The pIC50 in data set [3] was 7.43.

In data set [1], `CC(C)CCc1c(F)c(C2=NS(=O)(=O)c3cc(NS(C)(=O)=O)ccc3N2)c(O)c2ccccc12` gave a negative-log EC50 (pEC50) of 5.57. The same compound displayed a half-maximal cytotoxic concentration (CC50) in data set [4] of over 100 µM. The same compound gave a negative logarithm of the IC50 (pIC50) in data set [3] of 7.51.

Take `CC(C)CCc1c2c(c(O)c3ccccc13)C1=NS(=O)(=O)c3cc(NS(C)(=O)=O)ccc3N1CO2`: the pEC50 in data set [1] was under 4.00. The compound further gave a cytotoxic concentration (CC50) in data set [4] of over 100 µM. Besides, the negative-log IC50 (pIC50) in data set [3] was 5.06.

As for `CC(C)CCc1cc(C2=NS(=O)(=O)c3ccccc3N2)c(O)c2ccccc12`, the negative-log EC50 (pEC50) in data set [1] was 4.59. For the same compound, the CC50 in data set [4] stood at 37 µM. The compound further had a pIC50 in data set [3] of 5.08.

Consider `CC(C)CCc1cc(C2=NS(=O)(=O)c3cc(NS(C)(=O)=O)ccc3N2)c(O)c2ccccc12`, for which the negative-log EC50 (pEC50) in data set [1] was 5.37. In data set [4], this compound registered a CC50 of over 100 µM. The same compound gave a pIC50 in data set [3] of 6.82.

With `CC(C)CCc1c(F)c(C2=NS(=O)(=O)c3ccccc3N2)c(O)c2ccccc12`, the negative logarithm of the EC50 (pEC50) in data set [1] is 4.72. The compound also gave a CC50 in data set [4] of 12 µM. In data set [3], this compound gave a pIC50 of 6.96.

For the compound `CC(C)CCC1(O)C(=O)C(C2=NS(=O)(=O)c3cc(NS(C)(=O)=O)ccc3N2)=C(O)c2ccccc21` (stereo not given), the pEC50 in data set [1] is 7.72. In data set [4], the 50% cytotoxic concentration (CC50) is over 100 µM. Besides, the pIC50 in data set [3] is over 8.30.

As to `CC(C)CCc1c2c(c(O)c3ccccc13)C1=Nc3ccc(NS(C)(=O)=O)cc3S(=O)(=O)N1CO2`, in data set [1], the pEC50 is 5.08. Also, it took 33 µM to reach half-maximal cytotoxicity in data set [4] (CC50). Moreover, the pIC50 in data set [3] was 6.31.

Turning to `COc1c(C2=NS(=O)(=O)c3cc(NS(C)(=O)=O)ccc3N2)c(O)c(CCC(C)C)c2ccccc12`, in data set [1], the pEC50 was 5.96. It took 110 µM to reach half-maximal cytotoxicity in data set [4] (CC50). The compound also had a pIC50 in data set [3] of 8.30.

`CC(C)CCc1c(O)c2c(c3ccccc13)OCN1C2=Nc2ccc(NS(C)(=O)=O)cc2S1(=O)=O` showed a negative-log EC50 (pEC50) in data set [1] of 4.92. This compound also had a CC50 in data set [4] of 35 µM. The compound also had a pIC50 in data set [3] of 5.89.
